Numbering of substitutions follows the chain as printed. Active and inactive are the calls of the source. The calls are words filed in the database; no cut-off is given here. *1 amine or outer side, *2 acyl side, *3 side chain or, on linkers, in order; H or OH if unused. Where a SMILES comes first, the peptide text is derived from it. Bridges are numbered along the chain shown (N, C = ends). [ ]: non-standard residue; d: D form. Tyr(3,5-Br2) = N[C@@H](Cc1cc(Br)c(O)c(Br)c1)C(=O)O; X1 = CCC(CC)(CC(=O)[*:1])S[*:2]; X2 = CC(C)(CC(=O)[*:1])S[*:2]; Pen = CC(C)(S)[C@H](N)C(=O)O

From ChEMBL document CHEMBL3244323, “[1-Penicillamine,2-leucine]oxytocin. Synthesis and pharmacological and conformational studies of a potent peptide hormone inhibitor” (J Med Chem, 1979) come the findings set out here.

Experiment [1] deals with T1, Oxytocin receptor (Mus musculus) (UniProt P97926).
T1 sequence (whole entry): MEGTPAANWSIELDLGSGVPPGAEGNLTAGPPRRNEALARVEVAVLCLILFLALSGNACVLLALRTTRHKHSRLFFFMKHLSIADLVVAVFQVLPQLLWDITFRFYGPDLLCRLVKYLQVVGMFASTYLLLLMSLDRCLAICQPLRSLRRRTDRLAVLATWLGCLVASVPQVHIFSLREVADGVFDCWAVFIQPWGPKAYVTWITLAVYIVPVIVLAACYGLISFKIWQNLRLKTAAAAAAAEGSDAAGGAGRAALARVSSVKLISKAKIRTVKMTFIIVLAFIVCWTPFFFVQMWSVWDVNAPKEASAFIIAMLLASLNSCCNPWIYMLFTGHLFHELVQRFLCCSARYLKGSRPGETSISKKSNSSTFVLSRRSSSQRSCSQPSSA
Description: Antagonist activity at oxytocin receptor in mouse mammary gland tissue assessed as inhibition of oxytocin-induced milk ejection by spectrophotometry. In outline:
(§1)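 Mouse mammary gland tissue was incubated in vitro with oxytocin alone, or with oxytocin plus antagonist at up to 10^-5 M. Released milk was measured spectrophotometrically as absorbance. Values are mean ± SE from tissue of four mice.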

Experiment [2] deals with T2, Oxytocin receptor (Homo sapiens, UniProt P30559).
T2 sequence (P30559 whole entry): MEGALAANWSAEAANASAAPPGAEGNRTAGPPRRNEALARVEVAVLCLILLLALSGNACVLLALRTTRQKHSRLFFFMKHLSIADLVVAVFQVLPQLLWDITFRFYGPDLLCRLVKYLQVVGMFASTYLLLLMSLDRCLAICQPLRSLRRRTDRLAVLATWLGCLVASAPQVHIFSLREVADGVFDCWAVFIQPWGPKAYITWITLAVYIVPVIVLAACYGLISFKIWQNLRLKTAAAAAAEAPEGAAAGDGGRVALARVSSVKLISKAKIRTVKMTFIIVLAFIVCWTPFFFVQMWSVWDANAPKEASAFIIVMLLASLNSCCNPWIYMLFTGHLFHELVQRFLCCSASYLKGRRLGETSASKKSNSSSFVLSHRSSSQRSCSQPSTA
Description: Antagonist activity at oxytocin receptor (unknown origin) assessed as inhibition of agonist-induced oxytocic response. The settings on record: read-out: pA2 (converted). In outline:
(§2)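 Isolated uteri from rats in natural estrus, suspended in Mg-free van Dyke-Hasting's solution with isotonic contraction recording, bath 30 °C. Antagonism of oxytocin was analysed by the Schild method. pA2 is the negative log of the average molar antagonist concentration that reduces the response to 2x units of oxytocin to the response to x units.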

For experiment [3], the target named is T3, Oxytocin receptor (Homo sapiens) (UniProt P30559).
T3 sequence (whole entry): T2 sequence (P30559 whole entry)
The experiment can be described thus: Agonist activity at oxytocin receptor (unknown origin).

For experiment [4], the target named is T1, Oxytocin receptor (Mus musculus). The experiment can be described thus: Antagonist activity at oxytocin receptor in mouse mammary gland tissue assessed as inhibition of oxytocin-induced milk ejection at 7.5X10'-6 M by spectrophotometry. In outline: as §1
Experiment [5] deals with T4, Oxytocin receptor (Rattus norvegicus, UniProt P70536).
T4 sequence (P70536 whole entry): T1 sequence (whole entry) with I11V, A23E, L27R, R33Q, A159G, V169A, S245N, L344F, I361V
The experiment can be described thus: Antagonist activity at oxytocin receptor in isolated rat uterus assessed as inhibition of oxytocin-induced oxytocic response. The settings on record: read-out: pA2 (converted). Put shortly: as §2

Experiment [6] addresses T5, Oxytocin receptor (Rattus norvegicus) (UniProt P70536).
T5 sequence (whole entry): T1 sequence (whole entry) with I11V, A23E, L27R, R33Q, A159G, V169A, S245N, L344F, I361V
The experiment can be described thus: Antagonist activity at oxytocin receptor in isolated rat uterus assessed as inhibition of oxytocin-induced oxytocic response at 20:1 compound to oxytocin ratio pretreated up to 90 secs prior to oxytocin addition.

Experiment [7] concerns the target T5, Oxytocin receptor (Rattus norvegicus). Description: Antagonist activity at oxytocin receptor in isolated rat uterus assessed as inhibition of oxytocin-induced oxytocic response at 20:1 compound to oxytocin ratio pretreated for 10 to 20 secs prior to oxytocin addition. To be noted: concentration not given here.
Experiment [8] has the same target. The experiment can be described thus: Antagonist activity at oxytocin receptor in isolated rat uterus assessed as inhibition of oxytocin-induced oxytocic response at 20:1 compound to oxytocin ratio followed by compound washout.
Experiment [9] shares this target. The experiment can be described thus: Antagonist activity at oxytocin receptor in isolated rat uterus assessed as incidence of regular phasic contractions of uterus at 0.25 ug/ml.
For experiment [10] the target is unchanged. The experiment can be described thus: Antagonist activity at oxytocin receptor in isolated rat uterus assessed as inhibition of oxytocic response at 0.25 ug/ml pretreated for 30 secs prior to oxytocin addition relative to control.
For experiment [11] the target is unchanged. Description: Antagonist activity at oxytocin receptor in isolated rat uterus assessed as reduction of subsequent contractions at 0.25 ug/ml measured during 10 mins interval of compound dosing.
Experiment [12] shares this target. The experiment can be described thus: Antagonist activity at oxytocin receptor in isolated rat uterus assessed as inhibition of oxytocic response at 0.25 ug/ml added simultaneously with oxytocin.
The target is the same in experiment [13]. The experiment can be described thus: Antagonist activity at oxytocin receptor in isolated rat uterus assessed as incidence of regular phasic contractions of uterus at 0.25 ug/ml measured during 6 mins interval of compound dosing.
Experiment [14] has the same target. The experiment can be described thus: Antagonist activity at oxytocin receptor in isolated rat uterus assessed as inhibition of oxytocin-induced contractions at 0.25 ug/ml dosed at the peak of first contraction measured during 10 mins interval of compound dosing.
For experiment [15] the target is unchanged. Description: Antagonist activity at oxytocin receptor in isolated rat uterus assessed as inhibition of oxytocin-induced oxytocic response at 0.25 ug/ml followed by compound washout.
For experiment [16], the target named is T1, Oxytocin receptor (Mus musculus). The experiment can be described thus: Agonist activity at oxytocin receptor in mouse mammary gland tissue assessed as milk-ejecting activity at 10^-5 M by spectrophotometry.
Experiment [17] has as its target T4, Oxytocin receptor. Description: Antagonist activity at oxytocin receptor in rat assessed as inhibition of agonist-induced oxytocic response. To be noted: read-out: pA2 (converted). Put shortly: as §2

As to `CC[C@H](C)[C@@H]1NC(=O)[C@H](Cc2ccc(O)cc2)NC(=O)[C@@H](N)C(C)(C)SSC[C@@H](C(=O)N2CCC[C@H]2C(=O)N[C@@H](CC(C)C)C(=O)NCC(N)=O)NC(=O)[C@H](CC(N)=O)NC(=O)[C@H](CCC(N)=O)NC1=O`, the inhibition entry in experiment [1] was “Active”. Moreover, the Kb in experiment [2] is 138 nM.

`CC[C@H](C)[C@@H]1NC(=O)[C@H](Cc2ccc(O)cc2)NC(=O)CCSSCC(C(=O)N2CCC[C@H]2C(=O)N[C@@H](CC(C)C)C(=O)NCC(N)=O)NC(=O)[C@H](CC(N)=O)NC(=O)[C@H](CCC(N)=O)NC1=O` (single isomer, unassigned) displayed an Activity in [3] of 803 U/mg.

In the case of `CC[C@H](C)[C@@H]1NC(=O)[C@H](Cc2ccc(O)cc2)NC(=O)CC(C)(C)SSC[C@@H](C(=O)N2CCC[C@H]2C(=O)N[C@@H](CC(C)C)C(=O)NCC(N)=O)NC(=O)[C@H](CC(N)=O)NC(=O)[C@H](CCC(N)=O)NC1=O` (YIQNCPLG-NH2; linker N-5 via X2), the Kb in [2] was 115 nM.

For the compound `CC[C@H](C)[C@@H]1NC(=O)[C@H](CC(C)C)NC(=O)[C@@H](N)C(C)(C)SSC[C@@H](C(=O)N2CCC[C@H]2C(=O)N[C@@H](CC(C)C)C(=O)NCC(N)=O)NC(=O)[C@H](CC(N)=O)NC(=O)[C@H](CCC(N)=O)NC1=O` (H-[Pen]LIQNCPLG-NH2; disulfide 1-6), the inhibition result in experiment [4], in [6] and in experiment [14] was “Active” throughout. Moreover, the Kb in [5] was 72.4 nM. Besides, the inhibition came out at 50% in [7] and 60% in [10]. The inhibition result in experiment [8], in experiment [12], in experiment [13] and in experiment [15] was “inactive” in each case. For the same compound, the result in [9] and in experiment [16] was inactive. Besides, the outcome in [11] was Active.

`CC[C@H](C)[C@@H]1NC(=O)[C@H](CC(C)C)NC(=O)[C@@H](N)CSSC[C@@H](C(=O)N2CCC[C@H]2C(=O)N[C@@H](CC(C)C)C(=O)NCC(N)=O)NC(=O)[C@H](CC(N)=O)NC(=O)[C@H](CCC(N)=O)NC1=O` (H-CLIQNCPLG-NH2; disulfide 1-6): in [3], the Activity is 0.5 U/mg.

Turning to `CC[C@H](C)[C@@H]1NC(=O)[C@H](Cc2cc(Br)c(O)c(Br)c2)NC(=O)CCSSC[C@@H](C(=O)N2CCC[C@H]2C(=O)N[C@@H](CC(C)C)C(=O)NCC(N)=O)NC(=O)[C@H](CC(N)=O)NC(=O)[C@H](CCC(N)=O)NC1=O`, the Kb in [17] was 89.1 nM.

`CC[C@H](C)[C@@H]1NC(=O)[C@H](Cc2ccc(O)cc2)NC(=O)CC(CC)(CC)SSC[C@@H](C(=O)N2CCC[C@H]2C(=O)N[C@@H](CC(C)C)C(=O)NCC(N)=O)NC(=O)[C@H](CC(N)=O)NC(=O)[C@H](CCC(N)=O)NC1=O` (YIQNCPLG-NH2; linker N-5 via X1): the Kb in [2] was 57.5 nM.

As to `CC[C@H](C)[C@@H]1NC(=O)[C@H](Cc2ccc(O)cc2)NC(=O)CC(C)(C)SSC[C@@H](C(=O)N2CCC[C@H]2C(=O)N[C@@H](CC(C)C)C(=O)NCC(N)=O)NC(=O)[C@H](CC(N)=O)NC(=O)[C@H]([C@@H](C)O)NC1=O` (YITNCPLG-NH2; linker N-5 via X2), in experiment [17], the Kb is 31.6 nM.

For `CC[C@H](C)[C@@H]1NC(=O)[C@H](Cc2ccc(O)cc2)NC(=O)CC(CC)(CC)SSC[C@@H](C(=O)N2CCC[C@H]2C(=O)N[C@@H](CC(C)C)C(=O)NCC(N)=O)NC(=O)[C@H](CC(N)=O)NC(=O)[C@H](CC(C)C)NC1=O` (YILNCPLG-NH2; linker N-5 via X1), in [2], the Kb is 95.5 nM.

As to `CC[C@H](C)[C@@H]1NC(=O)[C@H](Cc2cc(Br)c(O)c(Br)c2)NC(=O)CC(CC)(CC)SSC[C@@H](C(=O)N2CCC[C@H]2C(=O)N[C@@H](CC(C)C)C(=O)NCC(N)=O)NC(=O)[C@H](CC(N)=O)NC(=O)[C@H](CCC(N)=O)NC1=O` ([Tyr(3,5-Br2)]IQNCPLG-NH2; linker N-5 via X1), in [17], the Kb is 83.2 nM.

For the compound `CC[C@H](C)[C@@H]1NC(=O)[C@H](Cc2ccc(O)cc2)NC(=O)[C@@H](N)C(C)(C)SSC[C@@H](C(=O)N2CCC[C@H]2C(=O)N[C@@H](CC(C)C)C(=O)NCC(N)=O)NC(=O)[C@H](CC(N)=O)NC(=O)[C@H](CC(C)C)NC1=O` (H-[Pen]YILNCPLG-NH2; disulfide 1-6), the Kb in [2] is 170 nM.

The inhibition is the change of the read-out against control, counted positive when it falls.
